Experimental findings from ChEMBL document CHEMBL1129968, “Synthesis, dopamine transporter affinity, dopamine uptake inhibition, and locomotor stimulant activity of 2-substituted 3 beta-phenyltropane derivatives” (J Med Chem, 1997) are described below.

One may read the ED50 as the dose at which the effect has come halfway, by size or by number of responders. A higher ED50 goes with a need for a large dose. Usually Ki stands for a dissociation constant, usually derived from enzyme kinetics or from competition with a known ligand. Low values mean tighter binding, high ones weaker binding. In general, IC50 refers to the concentration that inhibits the measured activity by half.

The species entered for assay [1] is Rattus norvegicus. The assay can be described thus: Values for substitution for Cocaine in rats Trained to discriminate Cocaine from saline. Format: functional. In outline: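 Read-out is the percentage of responses on the cocaine-appropriate lever, with doses in µmol/kg. Lever selection was counted unreliable below 0.02 responses/s, and a point was dropped if fewer than half of subjects met this rate. Four to six rats per point. ED50 given with 95% confidence limits.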

Assay [2] addresses T1, Sodium-dependent dopamine transporter (Rattus norvegicus, UniProt P23977). Put plainly: Displacement of [3H]WIN-35428 from dopamine transporter (DAT) in Rat Caudate Putamen. Format: tissue-based. The method, boiled down: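 Ki is the inhibition constant derived for the unlabeled ligand. Values are the mean ± SEM of three experiments run in triplicate. Compounds were tested as HCl salts unless noted, some as fumarate salts. Data were fitted to single-site versus two-site binding models.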

The species named for assay [3] is Mus musculus. Put plainly: Stimulation of locomotor activity of mice. The assay is classed as functional. In outline: (§1)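 Mice given drug or saline vehicle, with horizontal activity counts recorded in 10 min periods over a 60 min session. Eight mice per dose, doses in µmol/kg. The dose-response used the first 30 min after injection. ED50 is from the dose-response, and the maximal stimulant effect and time course were also assessed.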

The species entered for assay [4] is Rattus norvegicus. Put plainly: Compound was evaluated for inhibition of [3H]- dopamine Uptake in rat caudate - putamen tissue. Format: functional. In outline: (§2)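 [3H]dopamine uptake into rat caudate-putamen tissue. IC50 values are the mean ± SEM of three experiments, each run in triplicate. Compounds were tested as HCl salts unless noted, some as fumarate salts.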

The target of assay [5] is T1, Sodium-dependent dopamine transporter. The assay can be described thus: Compound was evaluated for its ability to displace [3H]WIN-35428 from dopamine transporter in rat caudate putamen tissue. The assay is classed as tissue-based. In outline: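 Rat caudate-putamen tissue, displacing bound [3H]WIN 35,428. Ki is the inhibition constant derived for the unlabeled ligand. Values are the mean ± SEM of three experiments run in triplicate. Compounds were tested as HCl salts unless noted, some as fumarate salts. Data were fitted to single-site versus two-site binding models.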

The species entered for assay [6] is Rattus norvegicus. The assay can be described thus: Compound was evaluated for inhibition of [3H]- dopamine uptake in rat caudate - putamen tissue. Format: functional. The method, boiled down: as §2
For assay [7], the species on record is Mus musculus. The assay can be described thus: Stimulation of locomotor activity of Mice. The assay is classed as functional. The method, boiled down: as §1

Several values for one entry are separate records, joined by “and”; a condition that tells them apart may be missing. Equal values may be shown once.

T1 sequence (P23977 whole entry): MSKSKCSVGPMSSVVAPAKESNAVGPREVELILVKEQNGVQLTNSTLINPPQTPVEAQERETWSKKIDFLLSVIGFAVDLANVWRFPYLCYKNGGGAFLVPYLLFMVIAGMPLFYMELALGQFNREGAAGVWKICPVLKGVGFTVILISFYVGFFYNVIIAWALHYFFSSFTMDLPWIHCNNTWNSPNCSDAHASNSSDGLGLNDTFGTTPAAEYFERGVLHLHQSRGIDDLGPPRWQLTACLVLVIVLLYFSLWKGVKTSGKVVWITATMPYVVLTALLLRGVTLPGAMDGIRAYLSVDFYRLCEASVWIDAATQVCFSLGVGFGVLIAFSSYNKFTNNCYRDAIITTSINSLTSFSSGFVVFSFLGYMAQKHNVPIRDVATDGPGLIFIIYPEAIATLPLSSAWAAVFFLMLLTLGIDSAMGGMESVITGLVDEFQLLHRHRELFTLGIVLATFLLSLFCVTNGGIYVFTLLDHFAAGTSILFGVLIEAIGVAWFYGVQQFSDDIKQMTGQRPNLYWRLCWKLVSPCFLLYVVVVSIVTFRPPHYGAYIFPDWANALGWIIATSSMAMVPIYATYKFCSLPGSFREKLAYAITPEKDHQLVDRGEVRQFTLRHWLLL

Consider `COC(=O)/C=C/CCC1C(c2ccccc2)CC2CCC1N2C` (stereo not given), for which the 50% effect level in the assay listed under Rattus norvegicus [1] (ED50) was put at a dose of 15 µmol/kg. The Ki in assay [2] is 20 nM. Also, in the assay filed under Mus musculus [3], the 50% effect level (ED50) was put at a dose of 9.21 µmol/kg and the Max effect stood at 17327 Counts 10min-1. The same molecule showed an IC50 in the assay filed under Rattus norvegicus [4] of 203 nM.
For the molecule `CN1C2CCC1C(CCCc1ccccc1)C(c1ccccc1)C2` (stereo not given), in assay [2], the Ki was determined as 16 nM. The IC50 in the assay filed under Rattus norvegicus [4] was determined as 43 nM.
Consider `CN1C2CCC1C(/C=C/CO)C(c1ccccc1)C2` (stereo not given), for which the Ki in assay [5] was 26 nM. The same molecule showed an IC50 in the assay listed under Rattus norvegicus [6] of 159 nM.
For the molecule `COC(=O)[C@H]1[C@@H](OC(=O)c2ccccc2)C[C@@H]2CC[C@H]1N2C` [COCAINE], the ED50 worked out at 8.74 µmol/kg in the assay listed under Rattus norvegicus [1] and 20.8 µmol/kg in the assay filed under Mus musculus [3]. This molecule also gave a Max effect in the assay filed under Mus musculus [3] of 12518 Counts 10min-1.
`COC(=O)[C@@H]1C2CC[C@H](C[C@@H]1c1ccccc1)N2C` (single isomer, unassigned): the Ki in assay [2] is 33 nM and 314 nM. In the assay filed under Rattus norvegicus [4], half-maximal inhibition (IC50) was put at 373 nM.
As for `CN1C2CCC1C(CCCO)C(c1ccccc1)C2` (stereo not given), the results for the 50% effective dose (ED50) in the assay listed under Rattus norvegicus [1] and in the assay listed under Mus musculus [3] were 12.9 µmol/kg and 12 µmol/kg, respectively. For the same molecule, the Ki in assay [2] was 11 nM. In the assay listed under Mus musculus [3], this molecule came in with a Max effect of 20820 Counts 10min-1. Further, the IC50 in the assay filed under Rattus norvegicus [4] is 64 nM.
Turning to `COC(=O)CCC1C(c2ccccc2)CC2CCC1N2C` (stereo not given), it took 166 nM to reach half-maximal inhibition in the assay filed under Rattus norvegicus [6] (IC50). Also, the affinity in assay [2], expressed as Ki, was 23 nM.
Take `COC(=O)/C=C/C1C(c2ccccc2)CC2CCC1N2C` (stereo not given): the ED50 in the assay listed under Mus musculus [7] is 4.74 µmol/kg; in the assay listed under Rattus norvegicus [1], 12.8 µmol/kg. This molecule came in with an IC50 in the assay filed under Rattus norvegicus [6] of 123 nM. Besides, in assay [2], the affinity corresponds to a Ki of 22 nM. The molecule further returned a Max effect in the assay listed under Mus musculus [3] of 14996 Counts 10min-1.
The molecule `COC(=O)CCCCC1C(c2ccccc2)CC2CCC1N2C` (stereo not given) came in with a Ki in assay [2] of 30 nM. In addition, the midpoint of inhibition in the assay filed under Rattus norvegicus [4], the IC50, lay at 130 nM.
For `CN1C2CCC1C(CCC(=O)c1ccccc1)C(c1ccccc1)C2` (stereo not given), in that order: 28 nM and 47 nM.
